The source of these data is PubChem BioAssay.

The source made the active and inactive calls.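 How the source made its calls, unless noted: active means fluorescence slope after compound addition differing from the mean of all screened samples at 99.7% confidence, in either direction; inactive means the rest.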

Assay [1] in a line: inhibitors of TNFa-induced NFkB p65 translocation, primary screen, imaging, HUVEC, MLSMR starter and 10KST1 sets (AID 438;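 active means inhibition above 20% together with a positive visual image hit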;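 further: compound added about 3h40 before a 20 min TNFalpha stimulation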;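 on inhibition: signal is the nuclear over cytoplasmic p65 intensity ratio per well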). To be noted: HUVEC TNFa-induced p65 nuclear translocation; cell count: measured here: nuclei count (cytotoxicity indicator), at 2.08 µM unless noted; inhibition: at 2 µM, stronger effect = higher value unless noted.
A short description of assay [2]: inhibitors of E-selectin induction by TNFa, primary screen, imaging, HUVEC, immunofluorescence, MLSMR starter and 10KST1 sets (AID 487;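 active means visually confirmed hit in the image check and inhibition above 20%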;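 on inhibition: signal is fraction of cell area covered by stained E-selectin grains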;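 on nuclei count: 100% = median nuclei count of all wells on the same plate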). To be noted: HUVEC TNFalpha-induced E-selectin immunofluorescence imaging, at 2 µM; inhibition: stronger effect = higher value; nuclei count: measured here: cell number, toxicity.
Assay [3] in a line: DUSP6 inhibitors restoring Erk phosphorylation by chemical complementation, primary imaging in DUSP6-transfected HeLa (AID 609;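 active means compounds giving at least 50% inhibition in the cell-based MKP-3 phosphatase rescue imaging test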;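 on inhibition: phospho-Erk level distribution per well compared with pooled transfected vehicle control wells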). The settings on record: HeLa MKP-3 transfected, phospho-Erk imaging KS statistic, at 10 µM.
Assay [4] deals with Dual specificity protein phosphatase 6 (Homo sapiens) (UniProt Q16828). The assay is described as above. The settings on record: HeLa MKP-3 transfected, phospho-Erk imaging KS statistic, at 10 µM, stronger effect = higher value.
Chain of Dual specificity protein phosphatase 6 (Homo sapiens) (Q16828 whole entry, looked up): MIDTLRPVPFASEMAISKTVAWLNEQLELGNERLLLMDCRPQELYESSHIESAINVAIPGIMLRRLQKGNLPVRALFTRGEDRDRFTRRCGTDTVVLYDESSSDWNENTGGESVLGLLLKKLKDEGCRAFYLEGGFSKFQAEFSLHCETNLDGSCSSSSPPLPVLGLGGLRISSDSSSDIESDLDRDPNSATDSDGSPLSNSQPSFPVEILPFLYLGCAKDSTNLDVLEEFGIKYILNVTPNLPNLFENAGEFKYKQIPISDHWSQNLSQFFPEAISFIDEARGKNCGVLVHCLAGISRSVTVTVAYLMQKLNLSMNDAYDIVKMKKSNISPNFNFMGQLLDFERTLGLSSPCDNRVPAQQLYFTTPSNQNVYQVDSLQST
Assay [5] has as its target Voltage-gated potassium channel subunit beta-2 (Rattus norvegicus) (UniProt P62483). The assay can be described thus: KvBeta enzyme negative modulators, primary screen, biochemical, NADPH fluorescence (AID 622;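 active means fluorescence slope higher than the sample average by over 3 SD, cut at about -0.22 in these data, passing the limit was not always enough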;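 further: slope of raw intensity against log time taken from 70 to 1610 s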). To be noted: recombinant KvBeta, 4-cyanobenzaldehyde reduction, at 10 µM, stronger effect = higher value.
For assay [6] the target is unchanged. The experiment in a line: KvBeta positive modulators, primary screen, biochemical, NADPH fluorescence (AID 623;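 active means NADPH fluorescence slope more negative than the mean of all samples by about 3 SD, 99.7% confidence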;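 further: fluorescence intensity change per second fitted from 20 to 320 s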). To be noted: Recombinant KvBeta, NADPH fluorescence decrease slope, 10 min; at 10 µM; stronger effect = lower value.
The target of assay [7] is Alpha-2C adrenergic receptor (Homo sapiens) (UniProt P18825). The experiment in a line: modulators of alpha2C/GIRK thallium flux, primary screen, cell-based, HEK293 alpha2C/GIRK1/2 (AID 624).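 Further: slope of fluorescence ratio to pre-addition baseline per second over 15 to 24 s.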 The settings on record: thallium flux BTC fluorescence, at 10 µM, actives lie on both sides.
Chain of Alpha-2C adrenergic receptor (Homo sapiens) (P18825 whole entry, looked up): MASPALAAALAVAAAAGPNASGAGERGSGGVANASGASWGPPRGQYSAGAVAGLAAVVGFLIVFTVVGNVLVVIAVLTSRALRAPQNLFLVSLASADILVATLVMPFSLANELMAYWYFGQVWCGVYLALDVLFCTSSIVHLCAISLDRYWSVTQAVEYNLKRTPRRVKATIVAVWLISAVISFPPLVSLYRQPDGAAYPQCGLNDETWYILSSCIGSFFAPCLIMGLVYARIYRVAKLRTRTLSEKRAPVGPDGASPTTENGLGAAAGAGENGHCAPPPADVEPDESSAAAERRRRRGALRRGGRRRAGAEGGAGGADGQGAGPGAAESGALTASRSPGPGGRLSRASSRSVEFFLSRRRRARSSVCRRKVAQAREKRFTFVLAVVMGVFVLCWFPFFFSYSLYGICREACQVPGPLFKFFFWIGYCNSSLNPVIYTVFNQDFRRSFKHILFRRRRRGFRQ
Assay [8] in a line: inhibitors of larval lipid processing in zebrafish, primary screen, whole organism, PED6 fluorescence, gall bladder and intestine (AID 686;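 active means a full or partial loss of lipid-probe fluorescence in the fish gall bladder, intestine or both, judged by eye; inactive means no fluorescence loss, or compound toxic to the fish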;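 further: larvae 5 to 7 days old with five fish per well; signal comes from phospholipase A2 cleavage of quenched PED6 carried via bile; overnight exposure to compound and PED6 before scoring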). The settings on record: Zebrafish larvae PED6 lipid processing, fluorescence scoring. In outline:
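Doses: 20 µM single dose. Test system: live zebrafish larvae aged 5-7 days, whole organism. Quantity: five larvae per well. Measured by: By-eye fluorescence microscopy. Reagent: ingested quenched lipid PED6 at 100 nM. Read-out: visual per-well fluorescence inhibition score. Times: overnight exposure of larvae to compound plus PED6.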

The nature of assay [9]: inhibitors of Chlamydomonas gravitaxis, primary screen, whole organism, Chlamydomonas reinhardtii, WT vs cilia-less mutant, absorbance, 96-well (AID 463189;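 active means inhibition at or above 50% relative to wild type and mutant plate controls; inactive means inhibition below 50%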;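 further: 0% = wild type cc124 cells in DMSO and 100% = ciliumless bld1 mutant cells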). To be noted: OD600 absorbance, 2 days, at 10 µM, stronger effect = higher value.
The mark [10] stands for this setting: measured here: cell density z-score.
Where [11] appears, read: measured here: nuclear c-Myc green intensity z-score.
[12] abbreviates: measured here: nuclear pErk red intensity z-score, stronger effect = higher value.

Chain of Voltage-gated potassium channel subunit beta-2 (Rattus norvegicus) (P62483 whole entry, looked up): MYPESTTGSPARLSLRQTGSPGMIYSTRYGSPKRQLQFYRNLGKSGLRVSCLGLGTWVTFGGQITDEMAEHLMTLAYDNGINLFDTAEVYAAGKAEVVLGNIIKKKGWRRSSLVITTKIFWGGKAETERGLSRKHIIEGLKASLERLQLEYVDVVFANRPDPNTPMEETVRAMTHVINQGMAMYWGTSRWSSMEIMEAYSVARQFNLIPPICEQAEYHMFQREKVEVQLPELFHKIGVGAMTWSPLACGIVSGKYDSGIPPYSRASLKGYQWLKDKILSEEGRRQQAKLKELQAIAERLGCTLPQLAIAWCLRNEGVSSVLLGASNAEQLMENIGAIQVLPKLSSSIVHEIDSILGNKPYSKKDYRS

The compound `CCCCOCCCn1c(N)c(C(=O)OC(C)COC)c2nc3ccccc3nc21` (stereo unspecified) showed a cell count in assay [1] of 572. The inhibition in [1] was -16.3% (inactive); in assay [2], -75.8% (inactive); in [4] it was 11.9% (inactive); in assay [9], 21% (inactive). Besides, the nuclei count in [2] turned out to be 146%. In addition, the z-score was 0.315 in assay [3] (setting [10]), -0.916 in assay [3] (setting [11]) and -1.54 in [3] (setting [12]). Besides, in assay [5], the fluorescence slope is -0.0435 (inactive). Besides, in assay [6], the NADPH fluorescence slope was -1e-05 (inactive). The slope in assay [7] is 0.00527 (inactive). Also, in assay [8], the result was inactive.
Consider `COc1ccc(Cn2c(O)c(C=NCCCn3ccnc3)c(=O)[nH]c2=O)cc1`, for which the cell count in assay [1] was 466. Also, the inhibition in [1] is -0.7% (inactive); in assay [2], 54% (inactive); in [4] it was 4.25% (inactive); in assay [9], -4.22% (inactive). The compound further returned a nuclei count in assay [2] of 81.9%. The z-score was -1.17 in assay [3] (setting [10]), 0.328 in [3] (setting [11]) and 0.929 in assay [3] (setting [12]). In assay [5], the fluorescence slope was -0.443 (inactive). The NADPH fluorescence slope in assay [6] was -1.5e-05 (inactive). In addition, the slope in [7] was 0.00461 (inactive). In assay [8], the compound was called inactive.
`O=c1[nH]c(=O)n(Cc2ccccc2)c(O)c1C=NCCN1CCNCC1` returned a cell count in assay [1] of 548. Besides, the inhibition in assay [1] is -7.6% (inactive); in assay [2], -71.4% (inactive); in assay [4], 7.93% (inactive); in assay [9] it was -6.44% (inactive). In assay [2], the nuclei count was found to be 125%. For the same compound, the z-score in assay [3] (setting [10]) is -0.72; in assay [3] (setting [11]), 0.623; in [3] (setting [12]), -0.0503. Also, in [5], the fluorescence slope was -0.51 (inactive). In addition, the NADPH fluorescence slope in assay [6] is -3.8e-05 (inactive). In [7], the slope is 0.00654 (inactive). Moreover, the result in [8] was inactive.
In [1], `CCOC(C(=O)OCC(O)CN(CC)CC)(c1ccccc1)c1ccccc1` (stereo unspecified) returned a cell count of 598. Moreover, the inhibition in [1] is -12.4% (inactive); in assay [2] it was -341% (inactive); in assay [4], -5.89% (inactive); in [9], 19.6% (inactive). Further, the nuclei count in assay [2] was 184%. Besides, the z-score in assay [3] (setting [10]) is -0.241; in [3] (setting [11]), -0.53; in [3] (setting [12]) it was 1.71. The fluorescence slope in assay [5] is -0.446 (inactive). In addition, the NADPH fluorescence slope in assay [6] was -0.000326 (inactive). Besides, the slope in [7] was 0.00508 (inactive). Further, in assay [8], the result was inactive.
Compound `O=C1C2CCN(CC2)[C@@H]1Cc1ccc2ccccc2c1O` registered a cell count in assay [1] of 542. In addition, the inhibition in [1] is -18.4% (inactive); in assay [2], -159% (inactive); in assay [4], 9.91% (inactive); in assay [9], 9.49% (inactive). This compound came in with a nuclei count in assay [2] of 135%. Further, the z-score in [3] (setting [10]) is 0.277; in assay [3] (setting [11]) it was -1; in assay [3] (setting [12]), -0.726. Further, the fluorescence slope in [5] was -0.498 (inactive). In addition, in [6], the NADPH fluorescence slope was -6.4e-05 (inactive). Besides, the slope in [7] was 0.00747 (inactive). Further, the result in assay [8] was inactive.
With `CCN(CC)CCCNC(=O)c1c(O)c2ccccc2n(Cc2ccccc2)c1=O`, the cell count in assay [1] is 520. The inhibition in assay [1] is -4.8% (inactive); in assay [2] it was -10.6% (inactive); in assay [4] it was 15.8% (inactive); in [9] it was -10.8% (inactive). This compound also yielded a nuclei count in assay [2] of 98.5%. Besides, the z-score in assay [3] (setting [10]) was 3.05; in [3] (setting [11]), 0.407; in [3] (setting [12]), -1.44. For the same compound, the fluorescence slope in assay [5] is -0.425 (inactive). The NADPH fluorescence slope in [6] was -6.7e-06 (inactive). In addition, in [7], the slope was 0.00401 (inactive). Besides, the compound was called inactive in [8].
`CN1CC=C2C(C#N)=C(N)C(C#N)(C#N)C(c3ccncc3)C2C1` (stereo unspecified) displayed a cell count in [1] of 568. The inhibition in [1] was -17% (inactive); in assay [2], 30.3% (inactive); in [4], 67.6% (inactive); in assay [9], 11.3% (inactive). The nuclei count in [2] came to 179%. In addition, the z-score in assay [3] (setting [10]) was -0.865; in assay [3] (setting [11]), 3.38; in [3] (setting [12]), -0.482. Besides, the fluorescence slope in assay [5] is -0.392 (inactive). For the same compound, the NADPH fluorescence slope in assay [6] is -5.3e-05 (inactive). Also, the slope in assay [7] was 0.00203 (inactive). Also, in assay [8], the outcome was inactive.
As for `CCOC(=O)[C@]1(C#N)[C@@H]2C=CC(C(C)=O)=CN2[C@@H](C(N)=O)[C@@H]1c1ccsc1`, the cell count in assay [1] came out at 560. Moreover, the inhibition in [1] is -5.3% (inactive); in [2], -130% (inactive); in assay [4], -2.91% (inactive); in assay [9] it was 13.7% (inactive). In assay [2], this compound registered a nuclei count of 212%. Further, the z-score in [3] (setting [10]) is 0.77; in assay [3] (setting [11]), 0.227; in assay [3] (setting [12]) it was -0.321. Further, in assay [5], the fluorescence slope was -0.358 (inactive). For the same compound, the NADPH fluorescence slope in [6] is -1.4e-05 (inactive). Also, in assay [7], the slope is -0.00125 (inactive). Also, the call in assay [8] was inactive.
`O=C(Nc1ccncc1)c1c(O)c2ccccc2n(Cc2ccccc2)c1=O` returned a cell count in assay [1] of 544. Besides, the inhibition is -4.5% [at 2 µM, stronger effect = higher value, 0% TNFa-plus-vehicle, 100% no-TNFa wells] (inactive) in [1]; -23.1% (inactive) in assay [2]; 10.5% [cells stimulated with TPA for 15 min] (inactive) in assay [4]; 30.8% (inactive) in assay [9]. This compound also yielded a nuclei count in assay [2] of 145%. Also, the z-score was -0.126 in assay [3] (measured here: cell density z-score, cells stimulated with TPA for 15 min); -1.62 in assay [3] (measured here: nuclear c-Myc green intensity z-score, cells stimulated with TPA for 15 min); -0.473 in assay [3] (measured here: nuclear pErk red intensity z-score, stronger effect = higher value, cells stimulated with TPA for 15 min). Moreover, in [5], the fluorescence slope is -0.32 (inactive). In assay [6], the NADPH fluorescence slope is 2.5e-05 (inactive). The slope in assay [7] was 0.00467 (inactive). For the same compound, the outcome in assay [8] was “inactive [screened at 20 µM (by protocol)]”.
In assay [1], `CC(=O)OC1(c2ccc(C)cc2)CN2CCC1c1ccccc12` (stereo unspecified) yielded a cell count of 554. Besides, the inhibition in assay [1] is -10% (inactive); in assay [2] it was -198% (inactive); in [4] it was 25.8% (inactive); in assay [9], 18.7% (inactive). For the same compound, in assay [2], the nuclei count turned out to be 145%. For the same compound, the z-score in assay [3] (setting [10]) was found to be 0.866; in assay [3] (setting [11]), 0.595; in assay [3] (setting [12]) it was 0.108. For the same compound, the fluorescence slope in [5] was -0.502 (inactive). For the same compound, the NADPH fluorescence slope in assay [6] is -6.1e-05 (inactive). The slope in assay [7] was 0.00515 (inactive). Also, in assay [8], the outcome was inactive.
For `C=CCC1(CN2CCCCCC2=O)C(=O)NC(=O)NC1=O`, the cell count in assay [1] turned out to be 656. Moreover, the inhibition in assay [1] was 4% (inactive); in [2], -118% (inactive); in assay [4], 11.3% (inactive); in assay [9], -7.71% (inactive). In assay [2], this compound displayed a nuclei count of 148%. Further, the z-score in assay [3] (setting [10]) is -0.0973; in [3] (setting [11]) it was 0.0168; in assay [3] (setting [12]), -1.06. In addition, the fluorescence slope in assay [5] was -0.517 (inactive). In assay [6], the NADPH fluorescence slope is -6.8e-05 (inactive). In addition, the slope in assay [7] is 0.00505 (inactive). In assay [8], the call was inactive.
Compound `CCCc1nc2ccccc2c(=O)n1-c1ccccc1OC` yielded a cell count in assay [1] of 587. The inhibition in assay [1] is -5.2% (inactive); in assay [2], -140% (inactive); in assay [4] it was -4.78% (inactive); in assay [9], -2.29% (inactive). In assay [2], the nuclei count amounted to 134%. The z-score in assay [3] (setting [10]) is -0.589; in assay [3] (setting [11]) it was -0.508; in assay [3] (setting [12]), -0.325. In [5], the fluorescence slope is -0.375 (inactive). Besides, the NADPH fluorescence slope in assay [6] was -2e-05 (inactive). Further, the slope in [7] is 0.00541 (inactive). Also, the compound was called inactive in assay [8].
